We go through 3 compounds from ChEMBL document CHEMBL3425440, “ent-Kaurane Diterpenoids from Chinese Liverworts and Their Antitumor Activities through Michael Addition As Detected in Situ by a Fluorescence Probe” (J Med Chem, 2015).

Structures are written as SMILES.

The test system of one assay is DU-145. The assay is described as follows: Cytotoxicity against human DU145 cells assessed as cell viability after 24 hrs by MTT assay. Format: functional, cell-based. Conditions: DU-145, 24 h. The method, boiled down: (§1)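 Cells grown to about 50−70% confluence at 37 °C, 5% CO2, then exposed to compounds 24 h (DMSO vehicle control, cisplatin positive control). MTT (5 mg/mL stock) added for 4 h, formazan dissolved in DMSO, absorbance read at 570 nm. IC50 derived from percent viability; at least three independent experiments, mean ± SD.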
Background: Formazan colour is commonly taken as a measure of viable cells.
A word on the IC50: it is the midpoint of a concentration-inhibition curve. `C=C1C(O)[C@@]23CC[C@H]4[C@@](C)(CCC[C@@]4(C)C(=O)OCCBr)[C@@H]2CC[C@]1(O)C3` (some centres not stated): the IC50 is greater than 50 µM.

Turning to `C=C1[C@@H]2CC[C@H]3[C@]4(C)CCC[C@](C)(C(=O)O)[C@H]4CC[C@]3(C2)[C@@H]1OC(C)=O`, the IC50 is greater than 50 µM.

As to `C=C1[C@@H]2CC[C@]3(O)[C@@](CC[C@@H]4C(C)(C)CCC[C@]43C)(C2)[C@@H]1O`, the IC50 was greater than 50 µM.

Test system in another assay: not listed separately
In words: Cytotoxicity against human T24 cells assessed as cell viability after 24 hrs by MTT assay. Conditions: T-24, 24 h. Format: functional, cell-based. In outline: as §1
For `C=C1C(O)[C@@]23CC[C@H]4[C@@](C)(CCC[C@@]4(C)C(=O)OCCBr)[C@@H]2CC[C@]1(O)C3` (some centres not stated), the IC50 is greater than 50 µM.

`C=C1[C@@H]2CC[C@H]3[C@]4(C)CCC[C@](C)(C(=O)O)[C@H]4CC[C@]3(C2)[C@@H]1OC(C)=O`: the IC50 is greater than 50 µM.

Regarding `C=C1[C@@H]2CC[C@]3(O)[C@@](CC[C@@H]4C(C)(C)CCC[C@]43C)(C2)[C@@H]1O`, the IC50 was greater than 50 µM.

Another assay relates to NCI-H1299. In words: Cytotoxicity against human NCI-H1299 cells assessed as cell viability after 24 hrs by MTT assay. Format: functional, cell-based. The following applies: NCI-H1299, 24 h. The method, boiled down:
as §1
Regarding `C=C1C(O)[C@@]23CC[C@H]4[C@@](C)(CCC[C@@]4(C)C(=O)OCCBr)[C@@H]2CC[C@]1(O)C3` (some centres not stated), the IC50 is greater than 50 µM.

As to `C=C1[C@@H]2CC[C@H]3[C@]4(C)CCC[C@](C)(C(=O)O)[C@H]4CC[C@]3(C2)[C@@H]1OC(C)=O`, the IC50 is greater than 50 µM.

On to `C=C1[C@@H]2CC[C@]3(O)[C@@](CC[C@@H]4C(C)(C)CCC[C@]43C)(C2)[C@@H]1O`, for which the IC50 was greater than 50 µM.

Test system in another assay: not listed separately
In words: Cytotoxicity against human SH-SY5Y cells assessed as cell viability after 24 hrs by MTT assay. Format: functional, cell-based.
Conditions: not given
The method, boiled down:
as §1
Take `C=C1C(O)[C@@]23CC[C@H]4[C@@](C)(CCC[C@@]4(C)C(=O)OCCBr)[C@@H]2CC[C@]1(O)C3` (some centres not stated): the IC50 was greater than 50 µM.

`C=C1[C@@H]2CC[C@H]3[C@]4(C)CCC[C@](C)(C(=O)O)[C@H]4CC[C@]3(C2)[C@@H]1OC(C)=O`: the IC50 is greater than 50 µM.

On to `C=C1[C@@H]2CC[C@]3(O)[C@@](CC[C@@H]4C(C)(C)CCC[C@]43C)(C2)[C@@H]1O`, for which the IC50 is greater than 50 µM.

Another assay concerns MDA-MB-231. The assay is described as follows: Cytotoxicity against human MDA-MB-231 cells assessed as cell viability after 24 hrs by MTT assay. Format: functional, cell-based. The following applies: MDA-MB-231, 24 h. The method, boiled down: as §1
Take `C=C1C(O)[C@@]23CC[C@H]4[C@@](C)(CCC[C@@]4(C)C(=O)OCCBr)[C@@H]2CC[C@]1(O)C3` (some centres not stated): the IC50 is greater than 50 µM.

Take `C=C1[C@@H]2CC[C@H]3[C@]4(C)CCC[C@](C)(C(=O)O)[C@H]4CC[C@]3(C2)[C@@H]1OC(C)=O`: the IC50 was greater than 50 µM.

Turning to `C=C1[C@@H]2CC[C@]3(O)[C@@](CC[C@@H]4C(C)(C)CCC[C@]43C)(C2)[C@@H]1O`, the IC50 is greater than 50 µM.

Test system in another assay: not listed separately
In words: Cytotoxicity against human Saos2 cells assessed as cell viability after 24 hrs by MTT assay. Format: functional, cell-based. Conditions: SAOS-2, 24 h. In outline: as §1
Turning to `C=C1C(O)[C@@]23CC[C@H]4[C@@](C)(CCC[C@@]4(C)C(=O)OCCBr)[C@@H]2CC[C@]1(O)C3` (some centres not stated), the half-maximal inhibitory concentration (IC50) is greater than 50 µM.

With `C=C1[C@@H]2CC[C@H]3[C@]4(C)CCC[C@](C)(C(=O)O)[C@H]4CC[C@]3(C2)[C@@H]1OC(C)=O`, the IC50 was greater than 50 µM.

As for `C=C1[C@@H]2CC[C@]3(O)[C@@](CC[C@@H]4C(C)(C)CCC[C@]43C)(C2)[C@@H]1O`, the IC50 was greater than 50 µM.

Test system in another assay: not listed separately
The assay is described as follows: Cytotoxicity against human SKOV3 cells assessed as cell viability after 24 hrs by MTT assay. Format: functional, cell-based. Conditions: SK-OV-3, 24 h. In outline: as §1
As for `C=C1C(O)[C@@]23CC[C@H]4[C@@](C)(CCC[C@@]4(C)C(=O)OCCBr)[C@@H]2CC[C@]1(O)C3` (some centres not stated), the IC50 was greater than 50 µM.

As to `C=C1[C@@H]2CC[C@H]3[C@]4(C)CCC[C@](C)(C(=O)O)[C@H]4CC[C@]3(C2)[C@@H]1OC(C)=O`, the 50% inhibitory concentration (IC50) is greater than 50 µM.

In the case of `C=C1[C@@H]2CC[C@]3(O)[C@@](CC[C@@H]4C(C)(C)CCC[C@]43C)(C2)[C@@H]1O`, the IC50 is greater than 50 µM.

Test system in another assay: not listed separately
The assay is described as follows: Cytotoxicity against human A172 cells assessed as cell viability after 24 hrs by MTT assay. Format: functional, cell-based. The following applies: A 172, 24 h. In outline:
as §1
In the case of `C=C1C(O)[C@@]23CC[C@H]4[C@@](C)(CCC[C@@]4(C)C(=O)OCCBr)[C@@H]2CC[C@]1(O)C3` (some centres not stated), the IC50 was greater than 50 µM.

As to `C=C1[C@@H]2CC[C@H]3[C@]4(C)CCC[C@](C)(C(=O)O)[C@H]4CC[C@]3(C2)[C@@H]1OC(C)=O`, the IC50 is greater than 50 µM.

In the case of `C=C1[C@@H]2CC[C@]3(O)[C@@](CC[C@@H]4C(C)(C)CCC[C@]43C)(C2)[C@@H]1O`, the IC50 was greater than 50 µM.

Test system in another assay: not listed separately
The assay is described as follows: Cytotoxicity against human HL60 cells assessed as cell viability after 24 hrs by MTT assay. Format: functional, cell-based. Conditions: HL-60, 24 h. In outline:
as §1
As to `C=C1C(O)[C@@]23CC[C@H]4[C@@](C)(CCC[C@@]4(C)C(=O)OCCBr)[C@@H]2CC[C@]1(O)C3` (some centres not stated), the IC50 is greater than 50 µM.

As for `C=C1[C@@H]2CC[C@H]3[C@]4(C)CCC[C@](C)(C(=O)O)[C@H]4CC[C@]3(C2)[C@@H]1OC(C)=O`, the IC50 was greater than 50 µM.

On to `C=C1[C@@H]2CC[C@]3(O)[C@@](CC[C@@H]4C(C)(C)CCC[C@]43C)(C2)[C@@H]1O`, for which the IC50 is greater than 50 µM.

Test system in another assay: not listed separately
In words: Cytotoxicity against human RWPE1 cells assessed as cell viability after 24 hrs by MTT assay. Format: cell-based. The following applies: RWPE-1, 24 h. The method, boiled down:
as §1
Turning to `C=C1C(O)[C@@]23CC[C@H]4[C@@](C)(CCC[C@@]4(C)C(=O)OCCBr)[C@@H]2CC[C@]1(O)C3` (some centres not stated), the IC50 is greater than 50 µM.

As to `C=C1[C@@H]2CC[C@H]3[C@]4(C)CCC[C@](C)(C(=O)O)[C@H]4CC[C@]3(C2)[C@@H]1OC(C)=O`, the IC50 is greater than 50 µM.

As for `C=C1[C@@H]2CC[C@]3(O)[C@@](CC[C@@H]4C(C)(C)CCC[C@]43C)(C2)[C@@H]1O`, the IC50 is greater than 50 µM.

Another assay deals with LNCaP. The assay is described as follows: Cytotoxicity against human LNCAP cells assessed as cell viability after 24 hrs by MTT assay. Format: functional, cell-based.
Conditions: not given
The method, boiled down: as §1
Turning to `C=C1C(O)[C@@]23CC[C@H]4[C@@](C)(CCC[C@@]4(C)C(=O)OCCBr)[C@@H]2CC[C@]1(O)C3` (some centres not stated), the IC50 was greater than 50 µM.

In the case of `C=C1[C@@H]2CC[C@H]3[C@]4(C)CCC[C@](C)(C(=O)O)[C@H]4CC[C@]3(C2)[C@@H]1OC(C)=O`, the IC50 is greater than 50 µM.

Turning to `C=C1[C@@H]2CC[C@]3(O)[C@@](CC[C@@H]4C(C)(C)CCC[C@]43C)(C2)[C@@H]1O`, the IC50 was greater than 50 µM.

For the next assay, the system named is LoVo. The assay is described as follows: Cytotoxicity against human LoVo cells assessed as cell viability after 24 hrs by MTT assay. Format: functional, cell-based.
Conditions: not given
In outline: as §1
As to `C=C1C(O)[C@@]23CC[C@H]4[C@@](C)(CCC[C@@]4(C)C(=O)OCCBr)[C@@H]2CC[C@]1(O)C3` (some centres not stated), the IC50 is greater than 50 µM.

On to `C=C1[C@@H]2CC[C@H]3[C@]4(C)CCC[C@](C)(C(=O)O)[C@H]4CC[C@]3(C2)[C@@H]1OC(C)=O`, for which the IC50 is greater than 50 µM.

Take `C=C1[C@@H]2CC[C@]3(O)[C@@](CC[C@@H]4C(C)(C)CCC[C@]43C)(C2)[C@@H]1O`: the IC50 is greater than 50 µM.

Another assay deals with K562. The assay is described as follows: Cytotoxicity against human K562 cells assessed as cell viability after 24 hrs by MTT assay. Format: functional, cell-based. The following applies: K562, 24 h. In outline: as §1
Consider `C=C1C(O)[C@@]23CC[C@H]4[C@@](C)(CCC[C@@]4(C)C(=O)OCCBr)[C@@H]2CC[C@]1(O)C3` (some centres not stated), for which the IC50 is greater than 50 µM.

In the case of `C=C1[C@@H]2CC[C@H]3[C@]4(C)CCC[C@](C)(C(=O)O)[C@H]4CC[C@]3(C2)[C@@H]1OC(C)=O`, the IC50 was greater than 50 µM.

Regarding `C=C1[C@@H]2CC[C@]3(O)[C@@](CC[C@@H]4C(C)(C)CCC[C@]43C)(C2)[C@@H]1O`, the IC50 was greater than 50 µM.

Test system in the next assay: not listed separately
The assay is described as follows: Cytotoxicity against human PC3 cells assessed as cell viability after 24 hrs by MTT assay. The following applies: PC-3, 24 h. Format: functional, cell-based. In outline:
as §1
With `C=C1C(O)[C@@]23CC[C@H]4[C@@](C)(CCC[C@@]4(C)C(=O)OCCBr)[C@@H]2CC[C@]1(O)C3` (some centres not stated), the IC50 is greater than 50 µM.

Take `C=C1[C@@H]2CC[C@H]3[C@]4(C)CCC[C@](C)(C(=O)O)[C@H]4CC[C@]3(C2)[C@@H]1OC(C)=O`: the IC50 is greater than 50 µM.

Take `C=C1[C@@H]2CC[C@]3(O)[C@@](CC[C@@H]4C(C)(C)CCC[C@]43C)(C2)[C@@H]1O`: the IC50 was greater than 50 µM.
